pIC50: −log10 of the molar value. The source made the active and inactive calls. The rule behind the calls is not given here.
Key:
SF-295 [1] = test: Cytotoxicity against human SF295 cells at 30 uM after 48 hrs by SRB assay; format: functional; details: SF-295, 48 h, read-out: GI
A549 [2] = test: Cytotoxicity against human A549 cells at 30 uM after 48 hrs by SRB assay; format: functional; details: A549, 48 h, read-out: GI
HEp-2 [3] = test: Cytotoxicity against human Hep2 cells at 10 uM after 48 hrs by SRB assay; format: functional; details: HEp-2, 48 h, read-out: GI
HEp-2 [4] = test: Cytotoxicity against human Hep2 cells at 50 uM after 48 hrs by SRB assay; format: functional; details: HEp-2, 48 h, read-out: GI
HL-60 [5] = test: Induction of apoptosis in human HL60 cells assessed as change in mitochondrial membrane potential after 24 hrs using rhodamine-123 staining by fluorescence based confocal microscopy analysis; format: functional, cell-based
Outline: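 HL-60 cells (6 × 10⁴/mL/well) were treated for 24 h. Rhodamine-123 (1 µM) was added in serum-free medium 30 min before the end, in the dark. Cells were then washed and resuspended in PBS. Fluorescence loss was viewed by confocal microscopy with 488 nm laser excitation. Each experiment was done twice.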

MCF7 [6] = test: Cytotoxicity against human MCF7 cells at 50 uM after 48 hrs by SRB assay; format: functional; details: MCF7, 48 h, read-out: GI
THP-1 [7] = test: Cytotoxicity against human THP1 cells at 30 uM after 48 hrs by SRB assay; format: functional; details: THP-1, 48 h, read-out: GI
THP-1 [8] = test: Cytotoxicity against human THP1 cells at 10 uM after 48 hrs by SRB assay; format: functional; details: THP-1, 48 h, read-out: GI
DU-145 [9] = test: Cytotoxicity against human DU145 cells at 30 uM after 48 hrs by SRB assay; format: functional; details: DU-145, 48 h, read-out: GI
CV-1 = test: Induction of apoptosis in african green monkey CV1 cells assessed as DNA ladder formation at 10 to 60 uM after 24 hrs by DNA agarose gel electrophoresis; format: cell-based; details: chlorocebus aethiops, cv-1, 24 h
Outline: (§1)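 DNA fragmentation assay in HL-60 cells (2 × 10⁶ cells/well) or CV-1 cells, treated for 24 h. Cells were lysed in Tris–HCl pH 8.0/NaCl/EDTA/Triton X-100 with proteinase K (200 µg/mL) at 50 °C for 1 h, then DNase-free RNase for 90 min. DNA was phenol:chloroform extracted and ethanol precipitated. Gels were 1% agarose in TAE at 80 V for 1.5 h. Camptothecin (5 µM, 6 h) served as positive control in HL-60.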

HL-60 [10] = test: Cytotoxicity against human HL60 cells at 10 uM after 48 hrs by SRB assay; format: functional; details: HL-60, 48 h, read-out: GI
HCT-15 [11] = test: Cytotoxicity against human HCT15 cells at 30 uM after 48 hrs by SRB assay; format: functional; details: HCT-15, 48 h, read-out: GI
THP-1 [12] = test: Inhibition of cell invasion in human THP1 cells at 1 to 30 uM after 24 hrs by wound-healing assay; format: functional, cell-based
Outline: (§2)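 THP-1 monolayers (3×10⁵ cells/mL/well) were scratched with a pipette tip and washed three times with PBS. Test samples were added for 24 h, then fresh medium was added until the control wound healed. Wounds were imaged with a 10× objective at 0 h and 24 h. Migration was quantified as the distance between wound edges.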

A549 [13] = test: Cytotoxicity against human A549 cells at 50 uM after 48 hrs by SRB assay; format: functional; details: A549, 48 h, read-out: GI
THP-1 [14] = test: Inhibition of colony formation in human THP1 cells using crystal violet staining after 24 hrs by clonogenic assay; format: functional, cell-based
Outline: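 THP-1 cells from log-phase culture were plated at clonogenic dilution. After 24 h they were treated for 24 h, then incubated for at least six potential divisions (colonies >50 cells). Colonies were fixed and stained with 6% glutaraldehyde plus 0.5% crystal violet for 30 min, washed with water and air-dried.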

HEp-2 [15] = test: Cytotoxicity against human Hep2 cells after 48 hrs by SRB assay; format: functional, cell-based; details: HEp-2, 48 h
MCF7 [16] = test: Cytotoxicity against human MCF7 cells at 10 uM after 48 hrs by SRB assay; format: functional; details: MCF7, 48 h, read-out: GI
MCF7 [17] = test: Cytotoxicity against human MCF7 cells at 30 uM after 48 hrs by SRB assay; format: functional; details: MCF7, 48 h, read-out: GI
HL-60 [18] = test: Induction of apoptosis in human HL60 cells assessed as DNA ladder formation at 20 to 30 uM after 24 hrs by DNA agarose gel electrophoresis; format: functional, cell-based; outline: as §1
THP-1 [19] = test: Inhibition of cell migration in human THP1 cells at 1 to 30 uM after 24 hrs by wound-healing assay; format: functional, cell-based; outline: as §2
THP-1 [20] = test: Cytotoxicity against human THP1 cells after 48 hrs by SRB assay; format: functional, cell-based; details: THP-1, 48 h
MCF7 [21] = test: Cytotoxicity against human MCF7 cells after 48 hrs by SRB assay; format: functional, cell-based; details: MCF7, 48 h
PC-3 [22] = test: Cytotoxicity against human PC3 cells at 30 uM after 48 hrs by SRB assay; format: functional; details: PC-3, 48 h, read-out: GI
PC-3 [23] = test: Cytotoxicity against human PC3 cells at 10 uM after 48 hrs by SRB assay; format: functional; details: PC-3, 48 h, read-out: GI
HCT-15 [24] = test: Cytotoxicity against human HCT15 cells after 48 hrs by SRB assay; format: functional, cell-based; details: HCT-15, 48 h
HCT-15 [25] = test: Cytotoxicity against human HCT15 cells at 50 uM after 48 hrs by SRB assay; format: functional; details: HCT-15, 48 h, read-out: GI
SF-295 [26] = test: Cytotoxicity against human SF295 cells at 10 uM after 48 hrs by SRB assay; format: functional; details: SF-295, 48 h, read-out: GI
HL-60 [27] = test: Ratio of betulinic acid IC50 to compound IC50 for human HL60 cells; format: functional
PC-3 [28] = test: Cytotoxicity against human PC3 cells after 48 hrs by SRB assay; format: functional, cell-based; details: PC-3, 48 h
DU-145 [29] = test: Cytotoxicity against human DU145 cells after 48 hrs by SRB assay; format: functional, cell-based; details: DU-145, 48 h
HL-60 [30] = test: Induction of apoptosis in human HL60 cells assessed as DNA ladder formation after 24 hrs by DNA agarose gel electrophoresis; format: functional; outline: as §1
HL-60 [31] = test: Cytotoxicity against human HL60 cells after 48 hrs by SRB assay; format: functional, cell-based; details: HL-60, 48 h
SF-295 [32] = test: Cytotoxicity against human SF295 cells after 48 hrs by SRB assay; format: functional, cell-based; details: SF-295, 48 h
A549 [33] = test: Cytotoxicity against human A549 cells at 10 uM after 48 hrs by SRB assay; format: functional; details: A549, 48 h, read-out: GI
DU-145 [34] = test: Cytotoxicity against human DU145 cells at 10 uM after 48 hrs by SRB assay; format: functional; details: DU-145, 48 h, read-out: GI
SF-295 [35] = test: Cytotoxicity against human SF295 cells at 50 uM after 48 hrs by SRB assay; format: functional; details: SF-295, 48 h, read-out: GI
HL-60 [36] = test: Cytotoxicity against human HL60 cells at 30 uM after 48 hrs by SRB assay; format: functional; details: HL-60, 48 h, read-out: GI
HL-60 [37] = test: Cytotoxicity against human HL60 cells at 50 uM after 48 hrs by SRB assay; format: functional; details: HL-60, 48 h, read-out: GI
PC-3 [38] = test: Cytotoxicity against human PC3 cells at 50 uM after 48 hrs by SRB assay; format: functional; details: PC-3, 48 h, read-out: GI
HCT-15 [39] = test: Cytotoxicity against human HCT15 cells at 10 uM after 48 hrs by SRB assay; format: functional; details: HCT-15, 48 h, read-out: GI
THP-1 [40] = test: Cytotoxicity against human THP1 cells at 50 uM after 48 hrs by SRB assay; format: functional; details: THP-1, 48 h, read-out: GI
DU-145 [41] = test: Cytotoxicity against human DU145 cells at 50 uM after 48 hrs by SRB assay; format: functional; details: DU-145, 48 h, read-out: GI
HEp-2 [42] = test: Cytotoxicity against human Hep2 cells at 30 uM after 48 hrs by SRB assay; format: functional; details: HEp-2, 48 h, read-out: GI
A549 [43] = test: Cytotoxicity against human A549 cells after 48 hrs by SRB assay; format: functional, cell-based; details: A549, 48 h

`C=C(C)[C@@H]1CC[C@]2(C(=O)O)CC[C@]3(C)[C@H](CC[C@@H]4[C@@]5(C)CC[C@H](OCc6cn(-c7cccc8c(O)cccc78)nn6)C(C)(C)[C@@H]5CC[C@]43C)[C@@H]12` showed an inhibition of growth at 30 µM (SF-295 [1]) of 61%, an inhibition of growth at 30 µM (A549 [2]) of 60% and an inhibition of growth at 10 µM (HEp-2 [3]) of 45%. For the same molecule, the inhibition of growth at 50 µM (HEp-2 [4]) was 74%, the Activity (HL-60 [5]) was “Dose-dependent effect” and the inhibition of growth at 50 µM (MCF7 [6]) was 82%. It also gave an inhibition of growth at 30 µM (THP-1 [7]) of 82%, an inhibition of growth at 10 µM (THP-1 [8]) of 51% and an inhibition of growth at 30 µM (DU-145 [9]) of 69%. The Activity (CV-1) was “Non-toxic”, the inhibition of growth at 10 µM (HL-60 [10]) was 63% and the inhibition of growth at 30 µM (HCT-15 [11]) was 64%. The inhibition (THP-1 [12]) was “Active”, the inhibition of growth at 50 µM (A549 [13]) was 72% and the inhibition (THP-1 [14]) was “Dose-dependent effect”. It also gave a pIC50 (HEp-2 [15]) of 4.89, an inhibition of growth at 10 µM (MCF7 [16]) of 51% and an inhibition of growth at 30 µM (MCF7 [17]) of 63%. For the same molecule, the Activity (HL-60 [18]) was “Active”, the inhibition (THP-1 [19]) was “Active” and the pIC50 (THP-1 [20]) was 5.10. For the same molecule, the pIC50 (MCF7 [21]) was 5.05, the inhibition of growth at 30 µM (PC-3 [22]) was 61% and the inhibition of growth at 10 µM (PC-3 [23]) was 35%. It also gave a pIC50 (HCT-15 [24]) of 4.82, an inhibition of growth at 50 µM (HCT-15 [25]) of 72% and an inhibition of growth at 10 µM (SF-295 [26]) of 18%. For the same molecule, the “Ratio IC50” value (HL-60 [27]) was 5, the pIC50 (PC-3 [28]) was 4.80 and the pIC50 (DU-145 [29]) was 4.85. The Activity (HL-60 [30]) was “Dose-dependent effect”, the MED (HL-60 [30]) was 20 µM and the pIC50 (HL-60 [31]) was 5.46. It also gave a pIC50 (SF-295 [32]) of 4.60, an inhibition of growth at 10 µM (A549 [33]) of 42% and an inhibition of growth at 10 µM (DU-145 [34]) of 38%. It also gave an inhibition of growth at 50 µM (SF-295 [35]) of 87%, an inhibition of growth at 30 µM (HL-60 [36]) of 95% and an inhibition of growth at 50 µM (HL-60 [37]) of 98%. The inhibition of growth at 50 µM (PC-3 [38]) was 94%, the inhibition of growth at 10 µM (HCT-15 [39]) was 40% and the inhibition of growth at 50 µM (THP-1 [40]) was 92%. The inhibition of growth at 50 µM (DU-145 [41]) was 86%, the inhibition of growth at 30 µM (HEp-2 [42]) was 63% and the pIC50 (A549 [43]) was 4.80.
